Results taken from PMC5722212 (Chemistry (Weinheim an der Bergstrasse, Germany), 2017).

Key:
Akt = experiment: Western blot analysis of cytosolic Hsp90-dependent client protein Akt; type: cell-based; details: geldanamycin 0.5 μM, 24 h; all cell lines
How it was run: (§1)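 MDA-MB-231 and PC3-MM2 (DMEM), SK-MEL-28 (EMEM) or A549 (F-12K) cells, each in medium with 10% FBS and penicillin/streptomycin, were seeded at 100,000 cells/mL and grown 24 h at 37°C, 5% CO2. Cells were then treated with test compound, geldanamycin (0.5 μM) or DMSO vehicle for 24 h. Cold-PBS harvest, lysis with protease inhibitors, BCA-equalised protein, reducing 10% gels, PVDF, HRP chemiluminescence; actin loading control.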

Hsp70 = experiment: Western blot analysis of Hsp70 induction; type: cell-based; details: geldanamycin 0.5 μM, 24 h; all cell lines
How it was run: as §1

COC1=C2C[C@@H](C)C[C@H](OC)[C@H](O)[C@@H](C)/C=C(\C)[C@H](OC(N)=O)[C@@H](OC)/C=C\C=C(/C)C(=O)NC(=CC1=O)C2=O [geldanamycin]
degradation of Akt (Akt): induced the degradation of Akt
levels of Hsp70 (Hsp70): increased the levels of Hsp70
